The record followed here is ChEMBL document CHEMBL1147022, “Studies on synthesis and evaluation of quantitative structure-activity relationship of 10-methyl-6-oxo-5-arylazo-6,7-dihydro-5H-[1,3]azaphospholo[1,5-d][1,4]benzodiazepin-2-phospha-3-ethoxycarbonyl-1-phosphorus dichlorides” (2006).

Structures are written as SMILES.

What all share (type): functional
Set-up in all cases: unit not given here

One test concerns Escherichia coli. The test is described as follows: Antibacterial activity against Escherichia coli ATCC 445. A digest of the protocol:
(§1)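 Agar 2-fold serial dilution MIC on nutrient agar. Test compounds come from 1 mg/mL DMSO stocks. Inoculum is about 10⁷ CFU/mL bacterial suspension prepared from broth cultures. Plates are run in triplicate and incubated at 37 °C for 16–47 h. Ampicillin trihydrate is the reference drug, tested under the same conditions.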

A further test relates to Bacillus subtilis. The test is described as follows: Antibacterial activity against Bacillus subtilis ATCC 6633. A digest of the protocol: as §1
The test system of a further test is Aspergillus niger. Description: Antifungal activity against Aspergillus niger ATCC 16404. The method, boiled down: (§2)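 Fungal MIC by standard 2-fold serial dilution in Sabouraud dextrose agar, using compounds diluted from 1 mg/mL DMSO stocks. Plates receive about 10⁶ CFU/mL fungal suspension made from broth cultures, in triplicate, and are kept at 37 °C for 48–72 h. Clotrimazole is the reference drug.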

For a further test, the system named is Candida albicans. Description: Antifungal activity against Candida albicans ATCC 10231. A digest of the protocol:
as §2

As for `CCOC(=O)c1pc(P(Cl)Cl)c2n1[C@@H](N=Nc1cccc(OC)c1)C(=O)Nc1ccc(C)cc1-2` (stereo partly drawn), the “-Log MIC” value turned out to be 4.3 in the test with Escherichia coli, 4.28 in the test with Bacillus subtilis, 4.56 with Aspergillus niger and 4.39 with Candida albicans.
For `CCOC(=O)c1pc(P(Cl)Cl)c2n1[C@@H](N=Nc1ccc(Cl)cc1)C(=O)Nc1ccc(C)cc1-2` (stereo partly drawn), in that order: 4.39, 4.41, 4.51 and 4.36.
Consider `CCOC(=O)c1pc(P(Cl)Cl)c2n1[C@@H](N=Nc1cccc(Cl)c1)C(=O)Nc1ccc(C)cc1-2` (stereo partly drawn), for which the “-Log MIC” value in the test with Escherichia coli was found to be 4.54; in the test on Bacillus subtilis, 4.46; with Aspergillus niger, 4.68; in the test with Candida albicans, 4.47.
Turning to `CCOC(=O)c1pc(P(Cl)Cl)c2n1[C@@H](N=Nc1cccc(C(=O)O)c1)C(=O)Nc1ccc(C)cc1-2` (stereo partly drawn), the “-Log MIC” value with Escherichia coli is given as 4.36; in the test on Bacillus subtilis it was 4.37; in the test on Aspergillus niger, 4.48; with Candida albicans, 4.32.
On to `CCOC(=O)c1pc(P(Cl)Cl)c2n1[C@@H](N=Nc1ccccc1)C(=O)Nc1ccc(C)cc1-2` (stereo partly drawn), for which the “-Log MIC” value with Escherichia coli is 4.05; in the test on Bacillus subtilis, 4.05; in the test with Aspergillus niger, 4.12; in the test with Candida albicans it was 4.1.
Consider `CCOC(=O)c1pc(P(Cl)Cl)c2n1[C@@H](N=Nc1cccc(OCC)c1)C(=O)Nc1ccc(C)cc1-2` (stereo partly drawn), for which the “-Log MIC” value with Escherichia coli is recorded as 5.04; in the test on Bacillus subtilis, 4.96; in the test with Aspergillus niger, 4.89; with Candida albicans, 4.78.
For `CCOC(=O)c1pc(P(Cl)Cl)c2n1[C@@H](N=Nc1ccc(C)cc1)C(=O)Nc1ccc(C)cc1-2` (stereo partly drawn), the “-Log MIC” value with Escherichia coli was 4.17; in the test with Bacillus subtilis, 4.22; in the test with Aspergillus niger, 4.22; with Candida albicans, 4.09.
Consider `CCOC(=O)c1pc(P(Cl)Cl)c2n1[C@@H](N=Nc1ccc(CC)cc1)C(=O)Nc1ccc(C)cc1-2` (stereo partly drawn), for which the “-Log MIC” value in the test on Escherichia coli is recorded as 4.58; in the test with Bacillus subtilis, 4.64; in the test with Aspergillus niger it was 4.64; with Candida albicans, 4.52.
As for `CCOC(=O)c1pc(P(Cl)Cl)c2n1[C@@H](N=Nc1cccc(C)c1)C(=O)Nc1ccc(C)cc1-2` (stereo partly drawn), the “-Log MIC” value worked out at 4.22 with Escherichia coli, 4.25 in the test on Bacillus subtilis, 4.31 in the test with Aspergillus niger and 4.17 in the test with Candida albicans.
As to `CCOC(=O)c1pc(P(Cl)Cl)c2n1[C@@H](N=Nc1cccc(O)c1)C(=O)Nc1ccc(C)cc1-2` (stereo partly drawn), the “-Log MIC” value in the test on Escherichia coli is on record as 4.2; in the test with Bacillus subtilis it was 4.22; in the test on Aspergillus niger, 4.25; with Candida albicans, 4.11.
As for `CCOC(=O)c1pc(P(Cl)Cl)c2n1[C@@H](N=Nc1ccc([N+](=O)[O-])cc1)C(=O)Nc1ccc(C)cc1-2` (stereo partly drawn), the “-Log MIC” value is 4.61 with Escherichia coli, 4.52 with Bacillus subtilis, 4.45 with Aspergillus niger and 4.32 in the test on Candida albicans.
For `CCOC(=O)c1pc(P(Cl)Cl)c2n1[C@@H](N=Nc1cccc(CC)c1)C(=O)Nc1ccc(C)cc1-2` (stereo partly drawn), in that order: 4.88, 4.68, 4.82 and 4.61.
Taken in the same sequence, the figures for `CCOC(=O)c1pc(P(Cl)Cl)c2n1[C@@H](N=Nc1ccc(OCC)cc1)C(=O)Nc1ccc(C)cc1-2` (stereo partly drawn) were 4.74, 4.83, 4.74 and 4.59.
Taken in the same sequence, the figures for `CCOC(=O)c1pc(P(Cl)Cl)c2n1[C@@H](N=Nc1ccc(O)cc1)C(=O)Nc1ccc(C)cc1-2` (stereo partly drawn) were 4.11, 4.17, 4.18 and 4.06.
For the compound `CCOC(=O)c1pc(P(Cl)Cl)c2n1[C@@H](N=Nc1ccc(OC)cc1)C(=O)Nc1ccc(C)cc1-2` (stereo partly drawn), the “-Log MIC” value is reported as 4.26 in the test with Escherichia coli, 4.29 with Bacillus subtilis, 4.39 in the test with Aspergillus niger and 4.24 in the test with Candida albicans.
As for `CCOC(=O)c1pc(P(Cl)Cl)c2n1[C@@H](N=Nc1cccc([N+](=O)[O-])c1)C(=O)Nc1ccc(C)cc1-2` (stereo partly drawn), the “-Log MIC” value in the test on Bacillus subtilis worked out at 4.55; in the test on Aspergillus niger it was 4.56; in the test on Candida albicans it was 4.5.
